Measured values as given in ChEMBL document CHEMBL2034944, “Cytotoxic and anti-inflammatory triterpenoids from Toona ciliata” (J Nat Prod, 2012).

What was measured:
Type in all cases: functional, cell-based
MCF7 = assay: Cytotoxicity against human MCF7 cells after 48 hrs by MTT assay; settings: MCF7, 48 h
In short: (§1)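 MTT assay; cells grown in RPMI-1640 or DMEM with 10% FBS, 37 °C, 5% CO2. Adherent cells allowed to attach 12 h before dosing; suspension cells seeded just before dosing at 1 × 10^5 cells/mL. Exposure at 0.1, 1, 10, 100 and 500 μM in triplicate for 48 h. 5-fluorouracil and doxorubicin as positive controls. IC50 by Reed and Muench method.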

[1] = Cytotoxicity against multidrug-resistant human MCF7/ADR cells after 48 hrs by MTT assay; settings: NCI/ADR-RES; in short: as §1
KB = assay: Cytotoxicity against human KB cells after 48 hrs by MTT assay; in short: as §1
[2] = Cytotoxicity against human KB/VCR cells after 48 hrs by MTT assay; in short: as §1
SMMC-7721 = assay: Cytotoxicity against human SMMC7721 cells after 48 hrs by MTT assay; settings: SMMC-7721, 48 h; in short: as §1
K562 = assay: Cytotoxicity against human K562 cells after 48 hrs by MTT assay; settings: K562, 48 h; in short: as §1
RAW264.7 = assay: Antiinflammatory activity in mouse RAW264.7 cells assessed as inhibition of LPS-induced nitric oxide production pretreated for 2 hrs before LPS challenge measured after 18 hrs by Griess method
In short: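 RAW 264.7 mouse macrophages in RPMI 1640 with 10% heat-inactivated FBS, penicillin/streptomycin, 37 °C, 5% CO2. Seeded 1 × 10^5 per well, 24 h, then pretreated 2 h with compounds at 40, 20, 10, 5, 2.5 μM (DMSO ≤0.1% final). LPS 2 μg/mL for 18 h. Supernatant nitrite read with Griess reagent at 540 nm against NaNO2 standard curve; n = 4; IC50.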

C[C@@H]([C@@H](O)[C@H](O)[C@H](O)C(C)(C)O)[C@@H]1CC[C@]2(C)C3=CC[C@H]4C(C)(C)C(=O)CC[C@]4(C)[C@H]3CC[C@@]12C
IC50 (MCF7): 17.1 µM | IC50 [1]: 22.6 µM | IC50 (KB): 10.2 µM | IC50 [2]: 32.1 µM | IC50 (SMMC-7721): 19.4 µM | IC50 (K562): 11.2 µM

C=C1[C@@H]([C@@]2(C)C=CC(=O)C(C)(C)[C@@H]2CC(=O)OC)[C@H](OC(C)=O)[C@H](OC(C)=O)[C@@]2(C)[C@H](C3=CCOC3=O)C[C@H]3O[C@]132
IC50 (MCF7): > 50 µM | IC50 [1]: > 50 µM | IC50 (KB): > 50 µM | IC50 [2]: > 50 µM | IC50 (SMMC-7721): > 50 µM | IC50 (K562): > 50 µM | IC50 (RAW264.7): 20.9 µM

C=C1[C@@H]([C@@]2(C)C=CC(=O)C(C)(C)[C@@H]2CC(=O)OC)[C@@H](OC(C)=O)[C@H](OC(C)=O)[C@@]2(C)[C@H](C3=CC(O)OC3=O)C[C@H]3O[C@]132 (stereo partly specified)
IC50 (RAW264.7): 41.4 µM

C=C1[C@@H]([C@@]2(C)C=CC(=O)C(C)(C)[C@@H]2CC(=O)OC)[C@@H](OC(C)=O)[C@H](OC(C)=O)[C@@]2(C)[C@H](C3=CC(=O)OC3O)C[C@H]3O[C@]132 (stereo partly specified)
IC50 (RAW264.7): 38.9 µM

C[C@@H]1C[C@H]2[C@@H]3CCC4=CC(=O)C=C[C@]4(C)[C@@]3(F)[C@@H](O)C[C@]2(C)[C@@]1(O)C(=O)CO [DEXAMETHASONE]
IC50 (RAW264.7): 0.98 µM

COc1cccc2c1C(=O)c1c(O)c3c(c(O)c1C2=O)C[C@@](O)(C(=O)CO)C[C@@H]3O[C@H]1C[C@H](N)[C@H](O)[C@H](C)O1 [DOXORUBICIN]
IC50 [1]: > 50 µM | IC50 [2]: 0.45 µM

O=c1[nH]cc(F)c(=O)[nH]1 [FLUOROURACIL]
IC50 (MCF7): > 100 µM | IC50 [1]: > 100 µM | IC50 (KB): 6.8 µM | IC50 [2]: 33.4 µM | IC50 (SMMC-7721): > 100 µM | IC50 (K562): 2.1 µM

CC(C)(O)[C@@H]1OC[C@H]([C@@H]2CC=C3[C@]4(C)C(=O)C[C@H]5C(C)(C)C(=O)C=C[C@]5(C)[C@H]4[C@H](O)C[C@]32C)C[C@H]1O [TOONACILIATAVARIN A]
IC50 (MCF7): > 50 µM | IC50 [1]: > 50 µM | IC50 (KB): > 50 µM | IC50 [2]: > 50 µM | IC50 (SMMC-7721): > 50 µM | IC50 (K562): > 50 µM | IC50 (RAW264.7): 9.4 µM

CC(=O)O[C@@H]1C[C@H]2C(C)(C)C(=O)C=C[C@]2(C)[C@H]2[C@H](O)C[C@]3(C)C(=CC[C@H]3[C@H]3CO[C@@H](C(C)(C)O)[C@H](O)C3)[C@@]21C [TOONACILIATAVARIN B]
IC50 (MCF7): > 50 µM | IC50 [1]: > 50 µM | IC50 (KB): > 50 µM | IC50 [2]: > 50 µM | IC50 (SMMC-7721): > 50 µM | IC50 (K562): > 50 µM | IC50 (RAW264.7): 7.9 µM

CC(=O)O[C@@H]1C[C@H]2C(C)(C)C(=O)C=C[C@]2(C)[C@H]2[C@H](O)C[C@]3(C)C(=CC[C@H]3[C@H]3COC(C)(C)[C@@H](O)[C@H](O)C3)[C@@]21C [TOONACILIATAVARIN C]
IC50 (MCF7): > 50 µM | IC50 [1]: > 50 µM | IC50 (KB): > 50 µM | IC50 [2]: > 50 µM | IC50 (SMMC-7721): > 50 µM | IC50 (K562): > 50 µM | IC50 (RAW264.7): 11 µM

CC1(C)OC[C@H]([C@@H]2CC[C@]3(C)C4=CC[C@H]5C(C)(C)[C@@H](O)CC[C@]5(C)[C@H]4CC[C@@]23C)C[C@@H](O)[C@@H]1O [TOONACILIATAVARIN D]
IC50 (MCF7): > 50 µM | IC50 [1]: > 50 µM | IC50 (KB): 39.5 µM | IC50 [2]: > 50 µM | IC50 (SMMC-7721): 31.4 µM | IC50 (K562): 43.1 µM | IC50 (RAW264.7): 33.4 µM

CC1(C)C(=O)C=C[C@]2(C)C3=CC[C@@]4(C)[C@H](C5=CC(=O)OC5O)C[C@H]5O[C@]54[C@]3(C)C(=O)C[C@@H]12 (stereo partly specified) [TOONACILIATAVARIN F]
IC50 (MCF7): > 50 µM | IC50 [1]: > 50 µM | IC50 (KB): > 50 µM | IC50 [2]: > 50 µM | IC50 (SMMC-7721): > 50 µM | IC50 (K562): > 50 µM | IC50 (RAW264.7): 28.8 µM

CC1(C)C(=O)C=C[C@]2(C)C3=CC[C@@]4(C)[C@H](C5=CC(O)OC5=O)C[C@H]5O[C@]54[C@]3(C)C(=O)C[C@@H]12 (stereo partly specified) [TOONACILIATAVARIN G]
IC50 (MCF7): > 50 µM | IC50 [1]: > 50 µM | IC50 (KB): > 50 µM | IC50 [2]: > 50 µM | IC50 (SMMC-7721): > 50 µM | IC50 (K562): > 50 µM | IC50 (RAW264.7): 15.2 µM
